The values that follow come from paper PMC10613910 (Heliyon, 2023).

By AUC is commonly meant concentration integrated over time. By Cmax is commonly meant the peak of the concentration-time curve.

The nature of data set [1]: Influence of novobiocin pretreatment on talazoparib pharmacokinetics in mice. The following applies: female, FVB, mouse, plasma, po, 0.5 mg/kg, mean (±SEM), N=5; for AUC: 0-4 h. Type of data set: in vivo. The method in brief:
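Female mice aged 12–20 weeks (wild-type FVB or ABCB1A/ABCB1B/ABCG2-null), fasted 2 h. Pretreatment (50 mg/kg in 5% dextrose) or vehicle given by oral gavage 30 min before test compound (0.1 mg/mL in 10% dimethylacetamide/5% Solutol HS/85% PBS). Blood sampled 5 min–4 h. Plasma assayed by UHPLC-MS/MS with isotope-labelled internal standard. Cmax read from the curve; AUC0–4h by log-linear trapezoidal rule.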

The conditions of data set [2]: clinical studies, oral; cited from earlier work.
For data set [3], the system named is MDCKII cells overexpressing ABCG2. The note with it: cited from earlier work.
The nature of data set [4]: Stability of talazoparib in mouse plasma QC samples. Format: physicochemical. The note with it: for Bench-top stability, mean deviation: ambient temperature (25 °C) for 6 h; for Bench-top stability, mean deviation / Auto-sampler stability, mean deviation / Re-injection stability, mean deviation: N=3; for Auto-sampler stability, mean deviation: auto-sampler at 4 °C for 24 h; for Re-injection stability, mean deviation: reanalyzed after 24 h in auto-sampler at 4 °C. Put shortly:
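Spiked mouse plasma QC at low (1.5 ng/mL) and high (80 ng/mL) levels. Conditions: bench-top at ambient temperature 6 h; extracts held in autosampler at 4 °C 24 h; processed samples re-injected after 24 h at 4 °C; three cycles of −80 °C storage for 12 h with room-temperature thaw. Quantified by UHPLC-MS/MS with isotope-labelled IS; acceptable within 85–115% of nominal.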

A short description of data set [5]: Pharmacokinetics of oral talazoparib in wild-type and ABCB1/ABCG2. Format: in vivo, mouse. The note with it: talazoparib 0.5 mg/kg p.o.; for Cmax: female, FVB, mouse, plasma, po, 0.5 mg/kg, mean (±SEM). The method in brief: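 Adult female FVB wild-type or Abcb1a/Abcb1b/Abcg2-deficient mice (12–20 weeks, 4–5 per group) given test compound 0.5 mg/kg by oral gavage; dosing solution 0.1 mg/mL in 10% dimethylacetamide/5% Solutol HS/85% PBS. Blood at 5, 15, 30 min and 1, 2, 4 h, submandibular then retro-orbital (isoflurane), terminal cardiac. Plasma methanol-precipitated, UHPLC-MS/MS with isotope-labelled IS; Cmax visual, AUC(0–4 h) log-linear trapezoidal.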

Data set [6] concerns ABCG2. The following applies: mice with a deficiency of only ABCG2; cited from earlier work.
Setting [7] is: ABCB1/ABCG2(−/−) mice, novobiocin 50 mg/kg p.o. 30 min before talazoparib 0.5 mg/kg p.o.
The mark [8] stands for this setting: wild-type mice, novobiocin 50 mg/kg p.o. 30 min before talazoparib 0.5 mg/kg p.o.

`Cn1ncnc1[C@H]1c2n[nH]c(=O)c3cc(F)cc(c23)N[C@@H]1c1ccc(F)cc1` [Talazoparib]: the AUC in data set [1] (setting [7]) is 890 ng·h/mL; in data set [1] (setting [8]), 615 ng·h/mL. The Cmax in data set [1] (ABCB1/ABCG2(−/−) mice, co-treatment none (vehicle), talazoparib 0.5 mg/kg p.o.) came out at 352 ng/mL; in data set [1] (setting [7]), 449 ng/mL; in data set [1] (wild-type mice, co-treatment none (vehicle), talazoparib 0.5 mg/kg p.o.), 472 ng/mL; in data set [1] (setting [8]) it was 414 ng/mL; in data set [5] (ABCB1/ABCG2(−/−) mice, N=4), 350 ng/mL; in data set [5] (wild-type FVB mice, N=5) it was 360 ng/mL. For the same compound, the terminal half-life in data set [2] is recorded as approximately 50 h. Besides, the “levels of talazoparib in cells” value in data set [3] is reported as “unaltered”. For the same compound, the “time stable in mouse plasma samples at room temperature” value in data set [4] (bench-top, room temperature, mouse plasma) is listed as “at least 6 h”. Further, the “auto-sampler and reinjection stability time” value in data set [4] (extracted samples at 4 °C in auto-sampler) is “at least 24 h”. Further, the “stability after repeated freeze and thaw cycles” value in data set [4] (mouse plasma samples, three freeze-thaw cycles) is given as “remained stable”. For the same compound, the “Bench-top stability, mean deviation” value is recorded as 2.15% in data set [4] (nominal 1.5 ng/mL, mouse plasma) and −8.09% in data set [4] (nominal 80 ng/mL, mouse plasma). For the same compound, the entries for the “Auto-sampler stability, mean deviation” value in data set [4] (nominal 1.5 ng/mL) and in data set [4] (nominal 80 ng/mL) were −4.34% and −5.14%, respectively. Also, the “Re-injection stability, mean deviation” value in data set [4] (nominal 1.5 ng/mL) came to 0.64%; in data set [4] (nominal 80 ng/mL) it was 0.62%. Moreover, in data set [5] (ABCB1/ABCG2(−/−) vs wild-type mice), the “increase in AUC with deficiency of ABCB1 and ABCG2” value is recorded as approximately 1.3 fold. Moreover, the “levels of talazoparib in plasma” value in data set [6] was “unaltered”.
